This is an account of results in ChEMBL document CHEMBL4715848, “1,2,3-Triazole tethered 1,2,4-trioxanes: Studies on their synthesis and effect on osteopontin expression in MDA-MB-435 breast cancer cells” (2020).

Active and inactive are the calls of the source. No cut-off for these calls is given here.

Tested on in the first experiment: not listed separately
The experiment can be described thus: Down regulation of OPN expression in human MDA-MB-435 cells at 10 uM measured after 24 hrs by Western blot analysis relative to control. Type of experiment: functional. A digest of the protocol:
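MDA-MB-435 cells (1x10^6 per 6 cm plate) grown 24 h in DMEM/10% FBS with penicillin-streptomycin, 37 °C, 5% CO2, then serum-starved 24 h. Treated 24 h with compound at 10 µM against a DMSO control. Secreted OPN in serum-free supernatant run on non-reducing 10% SDS-PAGE. Lysate β-actin run on 10% SDS-PAGE. Both probed with monoclonal antibodies, read by chemiluminescence and quantified by densitometry.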
On the technique in general: A western blot detects proteins with antibodies after separation by electrophoresis.
On to `CC(CCC1OC(c2ccc([N+](=O)[O-])cc2)OOC1(C)C)CCn1cc(COCCNCCOCc2cn(CCC(C)CCC3OC(c4ccc([N+](=O)[O-])cc4)OOC3(C)C)nn2)nn1` (stereo unspecified), for which the “fold change (FC)” value came to 0.28. On the same count and under the same terms, next, `CC(CCC1OC(c2ccc(Cl)cc2)OOC1(C)C)CCn1cc(COCCNCCOCc2cn(CCC(C)CCC3OC(c4ccc(Cl)cc4)OOC3(C)C)nn2)nn1` (stereo unspecified): 0.45; `Cc1ccc(C2OOC(C)(C)C(CCC(C)CCn3cc(COCCNCCOCc4cn(CCC(C)CCC5OC(c6ccc(C)cc6)OOC5(C)C)nn4)nn3)O2)cc1` (stereo unspecified): 0.15. `CC(CCC1OC(c2ccccc2)OOC1(C)C)CCn1cc(COCCNCCOCc2cn(CCC(C)CCC3OC(c4ccccc4)OOC3(C)C)nn2)nn1` (stereo unspecified): the “fold change (FC)” value stood at 0.11.

In the case of `CC(CCC1OC(c2ccc3c(c2)OCO3)OOC1(C)C)CCn1cc(COCCNCCOCc2cn(CCC(C)CCC3OC(c4ccc5c(c4)OCO5)OOC3(C)C)nn2)nn1` (stereo unspecified), the “fold change (FC)” value came out at 0.33. Same read-out and setting: with `CC(CCC1OC2(CCCCC2)OOC1(C)C)CCn1cc(COCCNCCOCc2cn(CCC(C)CCC3OC4(CCCCC4)OOC3(C)C)nn2)nn1` (stereo unspecified) the figure was 0.27; with `COc1ccc(C2OOC(C)(C)C(CCC(C)CCn3cc(COCCNCCOCc4cn(CCC(C)CCC5OC(c6ccc(OC)cc6)OOC5(C)C)nn4)nn3)O2)cc1` (stereo unspecified), 0.43.

With `CC(CCC1OC(c2ccc(F)cc2)OOC1(C)C)CCn1cc(COCCNCCOCc2cn(CCC(C)CCC3OC(c4ccc(F)cc4)OOC3(C)C)nn2)nn1` (stereo unspecified), the “fold change (FC)” value was 0.17. For the compound `CC(CCC1OC(c2cccc(Br)c2)OOC1(C)C)CCn1cc(COCCNCCOCc2cn(CCC(C)CCC3OC(c4cccc(Br)c4)OOC3(C)C)nn2)nn1` (stereo unspecified), the “fold change (FC)” value is 0.26.

Tested on in another experiment: not listed separately
The experiment can be described thus: (§1) Down regulation of OPN expression in human MDA-MB-435 cells at 50 uM measured after 24 hrs by Western blot analysis relative to control. The format is functional. Summed up: (§2)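 MDA-MB-435 cells (1x10^6 per 6 cm plate) grown 24 h in DMEM/10% FBS with penicillin-streptomycin, 37 °C, 5% CO2, then serum-starved 24 h. Treated 24 h with compound at 50 µM against a DMSO control. Secreted OPN in serum-free supernatant run on non-reducing 10% SDS-PAGE. Lysate β-actin run on 10% SDS-PAGE. Both probed with monoclonal antibodies, read by chemiluminescence and quantified by densitometry.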
For `CC(CCC1OC(c2ccco2)OOC1(C)C)CCn1cc(COC2[C@H]3OCO[C@H]3CO[C@@]23COC(C)(C)O3)nn1` (stereo partly specified), the “fold change (FC)” value came out at 0.12.

With `CC(CCC1OC(c2cccc(Br)c2)OOC1(C)C)CCn1cc(COC2[C@H]3OCO[C@H]3CO[C@@]23COC(C)(C)O3)nn1` (stereo partly specified), the “fold change (FC)” value was 0.15.

Take `C[C@@H]1CC[C@H]2[C@@H](C)C(O)O[C@@H]3O[C@]4(C)CC[C@@H]1[C@]32OO4` (stereo partly specified): the “fold change (FC)” value was determined as 0.45. Still for that read-out and setting: with `C[C@@H]1CC[C@H]2[C@@H](C)C(OCc3cn(Cc4ccccc4)nn3)O[C@@H]3O[C@]4(C)CC[C@@H]1[C@]32OO4` (stereo partly specified) the figure was 0.3. `CC(CCC1OC(c2ccc(Cl)cc2)OOC1(C)C)CCn1cc(COC2[C@H]3OCO[C@H]3CO[C@@]23COC(C)(C)O3)nn1` (stereo partly specified): the “fold change (FC)” value was 0.15. As to `COc1ccc(C2OOC(C)(C)C(CCC(C)CCn3cc(COC4[C@H]5OCO[C@H]5CO[C@@]45COC(C)(C)O5)nn3)O2)cc1` (stereo partly specified), the “fold change (FC)” value was found to be 0.2.

The subject of a further experiment is MDA-MB-435. Described as §1. The format is functional. Summed up: as §2
In the case of `CC(CCC1OC(c2ccc([N+](=O)[O-])cc2)OOC1(C)C)CCn1cc(COC2[C@H]3OCO[C@H]3CO[C@@]23COC(C)(C)O3)nn1` (stereo partly specified), the inhibition result is “inactive”. As for `CC(CCC1OC(c2cccc3ccccc23)OOC1(C)C)CCn1cc(COC2[C@H]3OCO[C@H]3CO[C@@]23COC(C)(C)O3)nn1` (stereo partly specified), the inhibition entry was “inactive”. On the same count and under the same terms, next, `CC(CCC1OC(c2cccc([N+](=O)[O-])c2)OOC1(C)C)CCn1cc(COC2[C@H]3OCO[C@H]3CO[C@@]23COC(C)(C)O3)nn1` (stereo partly specified): “inactive”. For `CC(CCC1OC(c2ccc(Cl)cc2)OOC1(C)C)CCn1cc(-c2ccc(-c3cn(CCC(C)CCC4OC(c5ccc(Cl)cc5)OOC4(C)C)nn3)cc2)nn1` (stereo unspecified), the inhibition entry was “inactive”.

For `CC(CCC1OC(c2ccc3c(c2)OCO3)OOC1(C)C)CCn1cc(COC2[C@H]3OCO[C@H]3CO[C@@]23COC(C)(C)O3)nn1` (stereo partly specified), the inhibition entry is “inactive”. `CC(CCC1OC(C)(c2ccc(Cl)cc2)OOC1(C)C)CCn1cc(-c2ccc(-c3cn(CCC(C)CCC4OC(C)(c5ccc(Cl)cc5)OOC4(C)C)nn3)cc2)nn1` (stereo unspecified): the inhibition result is “inactive”. Same read-out and setting: next, `CC(CCC1OC(c2cccc(Br)c2)OOC1(C)C)CCn1cc(-c2ccc(-c3cn(CCC(C)CCC4OC(c5cccc(Br)c5)OOC4(C)C)nn3)cc2)nn1` (stereo unspecified): “inactive”; `CC(CCC1OC(c2ccc([N+](=O)[O-])cc2)OOC1(C)C)CCn1cc(-c2ccc(-c3cn(CCC(C)CCC4OC(c5ccc([N+](=O)[O-])cc5)OOC4(C)C)nn3)cc2)nn1` (stereo unspecified): “inactive”.

On to `Cc1ccc(C2OOC(C)(C)C(CCC(C)CCn3cc(COC4[C@H]5OCO[C@H]5CO[C@@]45COC(C)(C)O5)nn3)O2)cc1` (stereo partly specified), for which the inhibition entry is “inactive”. `CC(CCC1OC(c2ccccc2Br)OOC1(C)C)CCn1cc(-c2ccc(-c3cn(CCC(C)CCC4OC(c5ccccc5Br)OOC4(C)C)nn3)cc2)nn1` (stereo unspecified): the inhibition entry was “inactive”. In the case of `C[C@@H]1CC[C@H]2[C@@H](C)C(=O)O[C@@H]3O[C@@]4(C)CC[C@@H]1[C@]32OO4`, the inhibition result is “inactive”. Take `COc1ccc(C2OOC(C)(C)C(CCC(C)CCn3cc(-c4ccc(-c5cn(CCC(C)CCC6OC(c7ccc(OC)cc7)OOC6(C)C)nn5)cc4)nn3)O2)cc1` (stereo unspecified): the inhibition entry was “inactive”. The same measure, in the same setting: with `CC(CCC1OC(c2ccc(F)cc2)OOC1(C)C)CCn1cc(COC2[C@H]3OCO[C@H]3CO[C@@]23COC(C)(C)O3)nn1` (stereo partly specified) the entry was “inactive”; with `CC(CCC1OC(c2ccc3c(c2)OCO3)OOC1(C)C)CCn1cc(-c2ccc(-c3cn(CCC(C)CCC4OC(c5ccc6c(c5)OCO6)OOC4(C)C)nn3)cc2)nn1` (stereo unspecified), “inactive”; with `Cc1ccc(C2OOC(C)(C)C(CCC(C)CCn3cc(-c4ccc(-c5cn(CCC(C)CCC6OC(c7ccc(C)cc7)OOC6(C)C)nn5)cc4)nn3)O2)cc1` (stereo unspecified), “inactive”. With `CC(CCC1OC2(CCCCC2)OOC1(C)C)CCn1cc(-c2ccc(-c3cn(CCC(C)CCC4OC5(CCCCC5)OOC4(C)C)nn3)cc2)nn1` (stereo unspecified), the inhibition entry is “inactive”. Still for that read-out and setting: next, `CC(CCC1OC(c2cccc3ccccc23)OOC1(C)C)CCn1cc(-c2ccc(-c3cn(CCC(C)CCC4OC(c5cccc6ccccc56)OOC4(C)C)nn3)cc2)nn1` (stereo unspecified): “inactive”; `CC(CCC1OC(c2ccco2)OOC1(C)C)CCn1cc(-c2ccc(-c3cn(CCC(C)CCC4OC(c5ccco5)OOC4(C)C)nn3)cc2)nn1` (stereo unspecified): “inactive”. With `CC(CCC1OC(c2ccc(F)cc2)OOC1(C)C)CCn1cc(-c2ccc(-c3cn(CCC(C)CCC4OC(c5ccc(F)cc5)OOC4(C)C)nn3)cc2)nn1` (stereo unspecified), the inhibition result is “inactive”.

Take `CC(CCC1OC(c2ccccc2Br)OOC1(C)C)CCn1cc(COC2[C@H]3OCO[C@H]3CO[C@@]23COC(C)(C)O3)nn1` (stereo partly specified): the inhibition result was “inactive”.

Turning to `CC(CCC1OC2(CCCCC2)OOC1(C)C)CCn1cc(COC2[C@H]3OCO[C@H]3CO[C@@]23COC(C)(C)O3)nn1` (stereo partly specified), the inhibition result was “inactive”.
